In PMC3817951 (Journal of immunology (Baltimore, Md. : 1950), 2013):
Several values for one entry are separate records, joined by “and”; a condition that tells them apart may be missing. Equal entries are not always repeated. Entries after “also recorded” stand apart in the source; their conditions may differ. Where two headings read alike, the source gives them in different places.

Columns and labels:
[1] = tested on: murine iNKT hybridoma N38-2C12 (Vα14Vβ8.2b); assay: In vitro stimulation of iNKT hybridoma 2C12 with glycolipid pulsed BMDCs; format: cell-based, mouse; settings: for IL-2 production (ELISA): BMDCs loaded 100 ng/ml for 20 h, co-culture with 2C12 for 16 hours
In short: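 Hybridoma kept in cDMEM (DMEM, 10% FCS, glutamine, pen/strep, 2-mercaptoethanol). BMDCs grown 10 days with GM-CSF, pulsed 20 h with 100 ng/ml glycolipid. 5×10^4 hybridoma cells plus 10^5 BMDCs at 37°C. Secreted IL-2 by ELISA at 16 h (n=6). Intracellular IL-2 at 4 h. TCRβ by flow at 24 h with CD45.1 BMDCs, gated CD45.2+CD45.1−7AAD−.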

TCR = assay: Surface plasmon resonance: TCR binding to mCD1d-glycolipid complexes; set-up: species or system mouse; settings: for Kd: SPR, TCR towards glycolipid presented by mCD1d, 25°C, Langmuir 1:1 model
In short: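 Biotinylated birA-tagged mouse CD1d loaded overnight with 6-fold molar excess glycolipid (DMSO stock 1 mg/ml). 500–600 RU of complex captured on streptavidin chip. TCR injected at 0.0156–2 μM in 10 mM Hepes, 150 mM NaCl, 3 mM EDTA, pH 7.4, for 1.5–3 min. Dissociation 45 min at 25°C. Empty-CD1d reference subtracted, Langmuir 1:1 fit. Three runs, separate TCR preparations.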

iNKT cells [2] = format: in vivo, C57BL/6 mice; settings: for IFN-γ levels (Figure 2 panel b, IL-12 panel): at 16 hours
iNKT cells [3] = format: in vivo, C57BL/6 mice; settings: for serum IFN-γ levels / serum IL-12 levels: 16 hours after injection of 5 μg glycolipid (i.p.)
In short: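 C57BL/6 mice aged 5–12 weeks received 5 μg glycolipid i.p. in PBS. Glycolipid solubilised in PBS or vehicle (sucrose/deoxycholate/Tween 20), heated 20 min at 80°C, sonicated 10 min. Serum cytokines measured 16 h after injection. Mean ± s.e.m. of at least sixteen mice, pooled from two independent experiments.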

B16 melanoma cells = assay: B16 melanoma lung metastasis model; format: in vivo, mice; settings: 10 000 BMDCs loaded with glycolipid
In short: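 C57BL/6 mice aged 5–12 weeks. B16 cells grown in advanced RPMI with 10% FCS, glutamine and pen/strep, lifted with cell dissociation buffer and washed twice. 2x10^5 or 4x10^5 cells were injected i.v. into the tail vein within 30 min of harvest. Glycolipid-pulsed BMDCs given i.v. (6x10^4 or 1x10^4). Mice killed at day 14 and lungs removed for scoring.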

human iNKT cells = format: cell-based
In short: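 Sorted, expanded iNKT cells from healthy adult donors. Autologous PBMCs isolated by density centrifugation, incubated overnight with glycolipid (100 ng/ml), washed and irradiated (40 Gy). 5x10^4 iNKT cells cultured with 10^5 PBMCs in RPMI 1640 plus 10% human AB serum, pyruvate, non-essential amino acids and pen/strep. Supernatant cytokines at 24 h by cytometric bead array. Data pooled from two experiments, two donors.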

[4] = tested on: spleen DCs (CD11c CD11b double positive); assay: Co-stimulatory marker expression on spleen DCs; format: in vivo, mouse
CD1d [5] = settings: compared with CD1d-α-GalCer complexes; cited from earlier work
CD1d [6] = assay: Cellular assay of stability of the glycolipid-CD1d complex; format: cell-based, mouse; settings: BMDCs loaded 100 ng/mL 20 hours, wash-off 4h to 48h
In short: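 BMDCs grown 10 days with GM-CSF, then pulsed 20 h with 100 ng/mL glycolipid and washed. Cells were held in medium for 4–48 h, and released glycolipid was washed off. They were then co-cultured with 2C12 hybridoma (5×10^4 hybridoma:10^5 BMDCs, cDMEM, 37°C). IL-2 in the medium, normalised to the 4 h point, indicates remaining loaded CD1d. Mean ± s.e.m., n=6.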

[7] = 600 000 glycolipid-pulsed BMDCs, at 16 and 24 hours
[8] = 600 000 glycolipid-pulsed BMDCs
[9] = 100 ng/ml loading, 24hrs, compared to α-GalCer
[10] = 10 000 pulsed BMDCs, 16 hours, compared to NU-α-GalCer and α-GalCer

| SMILES | IL-2 production (ELISA) [1] | Kd (TCR) | serum IFN-γ levels (iNKT cells [2]; [7]) | IFN-γ levels (Figure 2 panel b, IL-12 panel) (iNKT cells [2]; [8]) | serum IFN-γ levels (iNKT cells [3]) | lung nodules / anti-metastatic activity (B16 melanoma cells) | serum IL-12 levels (iNKT cells [3]) | other results |
| --- | --- | --- | --- | --- | --- | --- | --- | --- |
| CCCCCCCCCCCCCCCCCCCCCCCCCC(=O)N[C@@H](CO[C@H]1O[C@H](COC(=O)Nc2ccc(Cl)cc2)[C@H](O)[C@H](O)[C@H]1O)[C@H](O)[C@H](O)CCCCCCCCCCCCCC [4ClPhC-α-GalCer, α-GalCer-6″-(4-chlorophenyl)carbamate] | significantly differ from α-GalCer | 49.3 ± 0.3 nM | significantly higher compared to NU-α-GalCer | significantly higher compared to α-GalCer | – | – | – | reduced binding affinity (TCR; 49 nM vs. 25 nM): 2 fold |
| CCCCCCCCCCCCCCCCCCCCCCCCCC(=O)N[C@@H](CO[C@H]1O[C@H](COC(=O)Nc2cccc3ccccc23)[C@H](O)[C@H](O)[C@H]1O)[C@H](O)[C@H](O)CCCCCCCCCCCCCC [NC-α-GalCer, α-GalCer-6″-(1-naphthyl)carbamate] | significantly differ from α-GalCer | 37 nM and 37.1 nM | – | – | – | – | – | – |
| CCCCCCCCCCCCCCCCCCCCCCCCCC(=O)N[C@@H](CO[C@H]1O[C@H](CNC(=O)Nc2cccc3ccccc23)[C@H](O)[C@H](O)[C@H]1O)[C@H](O)[C@H](O)CCCCCCCCCCCCCC [NU-α-GalCer, α-GalCer-6″-(1-naphthyl)urea] | higher IL-2 levels; also recorded: significantly differ from α-GalCer | – | significantly higher compared to α-GalCer | significantly higher compared to α-GalCer | significantly lower; also recorded: comparable or slightly lower | significantly stronger compared to α-GalCer | – | – |
| CCCCCCCCCCCCCCCCCCCCCCCCCC(=O)N[C@@H](CO[C@H]1O[C@H](COC(=O)Nc2ccncc2)[C@H](O)[C@H](O)[C@H]1O)[C@H](O)[C@H](O)CCCCCCCCCCCCCC [PyrC-α-GalCer, α-GalCer-6″-(pyridin-4-yl)carbamate] | significantly differ from α-GalCer | 25 ± 3 nM | significantly higher compared to NU-α-GalCer | – | – | superior in preventing tumor metastasis; also recorded: reduce the amount of noduli even significantly better | significantly higher IL-12 levels than NU-α-GalCer | increase of IL-12 levels (iNKT cells [3]; PyrC-α-GalCer administration, mode and comparator not stated at place): 10 fold; IFN-γ production (human iNKT cells; [9]): slightly elevated; IL-4 production (human iNKT cells; [9]): less production; IL-12 production (human iNKT cells; [9]): slightly elevated; IL-13 production (human iNKT cells; [9]): less production; Th1-biased cytokine secretion (human iNKT cells; purified human iNKT cells, more IFN-γ and IL-12 and less IL-4 and IL-13 compared to α-GalCer): able to induce Th1-biased cytokine secretion; CD40 and OX40L expression ([4]; spleen DCs): induces early CD40 and OX40L upregulation; serum IFN-γ levels (iNKT cells [2]; [10]): significantly higher; serum IL-12 levels (iNKT cells [2]; [10]): significantly higher; serum IL-12 levels (iNKT cells [2]; [7]): even after 24 hours markedly higher than for NU-α-GalCer; also recorded: significantly higher compared to NU-α-GalCer; course of IFN-γ level over time (iNKT cells [2]; glycolipid pulsed BMDCs, in contrast to 4ClPhC-α-GalCer and NU-α-GalCer): increased up to 24 hours after injection |
| CCCCCCCCCCCCCCCCCCCCCCCCCC(=O)NC(CC1OC(CO)C(O)C(O)C1O)C(O)C(O)CCCCCCCCCCCCCC (stereo not drawn) [α-C-GalCer] | higher IL-2 levels | – | – | – | – | – | – | TCRβ expression ([1]; 2C12, 24 hours after coculture with glycolipid-pulsed CD45.1 BMDCs): clear TCRb downregulation; half-life in vivo of complex with CD1d (CD1d [5]): much longer half-life in vivo; stability of glycolipid-CD1d complex (IL-2 normalized to 4 hours after wash off) (CD1d [6]): much slower decay compared to α-GalCer |
| CCCCCCCCCCCCCCCCCCCCCCCCCC(=O)N[C@@H](CO[C@H]1O[C@H](CO)[C@H](O)[C@H](O)[C@H]1O)[C@H](O)[C@H](O)CCCCCCCCCCCCCC [α-GalCer, alpha galactosyl ceramide, reference compound] | – | 26 nM and 26.4 nM | – | – | significantly lower | – | significantly lower | CD80 and CD86 expression ([4]; dendritic cell surface): induced upregulation of both CD80 and CD86 |
